Experiments:
SF-268 = test: Cytotoxicity against human SF268 cells after 48 hrs by SRB assay; format: functional, cell-based; details: SF-268, 48 h
Outline: (§1)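 Compounds dissolved in DMSO and freshly diluted in culture medium, final DMSO 0.25%. Growth inhibition read by sulforhodamine B protein staining per the NCI screening protocol. Doxorubicin as positive control. GI50 given as mean ± SEM of 3-6 independent experiments, each in duplicate.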

NCI-H460 = test: Cytotoxicity against human NCI-H460 cells after 48 hrs by SRB assay; format: functional, cell-based; details: NCI-H460, 48 h; outline: as §1
MCF7 = test: Cytotoxicity against human MCF7 cells after 48 hrs by SRB assay; format: functional, cell-based; details: MCF7, 48 h; outline: as §1
[1] = Antiproliferative activity against human lymphocytes; format: cell-based; details: Lymphocyte

Structure (SMILES)	GI50 (SF-268) [µM]	GI50 (NCI-H460) [µM]	GI50 (MCF7) [µM]	IC50 [1] [µM]	IC50 (SF-268) [µM]	IC50 (NCI-H460) [µM]	IC50 (MCF7) [µM]
COc1cccc2c1C(=O)c1c(O)c3c(c(O)c1C2=O)C[C@@](O)(C(=O)CO)C[C@@H]3O[C@H]1C[C@H](N)[C@H](O)[C@H](C)O1 [DOXORUBICIN]	0.094	0.094	0.0428	–	–	–	–
C[C@@H](C(=O)O)[C@@]1(C)CC[C@H]2[C@@](C)(CC[C@@]3(C)[C@@H]4CC(C)(C)CC[C@]4(C)CC[C@]23C)[C@@H]1CC=O	–	–	–	10.7	5.4	5.4	5.4
CC(=O)[C@@]1(C)CC[C@H]2[C@@](C)(CC[C@@]3(C)[C@@H]4CC(C)(C)CC[C@]4(C)CC[C@]23C)[C@@H]1CCC(=O)O	24.6	32.8	26.9	–	–	–	–
COC(=O)C[C@H]1[C@]2(C)CC[C@@]3(C)[C@@H]4CC(C)(C)CC[C@]4(C)CC[C@]3(C)[C@H]2CC[C@]1(C)C(C)=O	106	93.9	101	–	–	–	–
CC1(C)CC[C@]2(C)CC[C@]3(C)[C@H]4CC[C@@]5(C)[C@@H](CCC(=O)[C@]5(C)O)[C@]4(C)CC[C@@]3(C)[C@@H]2C1	> 50	> 50	> 50	–	–	–	–
CC(=O)[C@@]1(C)CC[C@H]2[C@@](C)(CC[C@@]3(C)[C@@H]4CC(C)(C)CC[C@]4(C)CC[C@]23C)[C@@H]1CC(=O)O	12.9	17.6	10.9	–	–	–	–
COC(=O)CC[C@H]1[C@]2(C)CC[C@@]3(C)[C@@H]4CC(C)(C)CC[C@]4(C)CC[C@]3(C)[C@H]2CC[C@]1(C)C(C)=O	> 110	> 110	> 110	–	–	–	–
CC1(C)CC[C@]2(C)CC[C@]3(C)[C@H]4CC[C@@]5(C)[C@@H](CCC(=O)[C@@]5(C)O)[C@]4(C)CC[C@@]3(C)[C@@H]2C1	> 110	> 110	> 110	–	–	–	–

Source: ChEMBL document CHEMBL1151259, “Hemisynthetic secofriedelane triterpenes with inhibitory activity against the growth of human tumor cell lines in vitro” (J Nat Prod, 2004)
